Laboratory results taken from ChEMBL document CHEMBL4513216, “Probing the Open Global Health Chemical Diversity Library for Multistage-Active Starting Points for Next-Generation Antimalarials” (ACS Infect Dis, 2020).

Assay: Toxicity liver stage against HepG2, at 10uM
Type: cell-based
Set-up: test concentration 10 uM, cell line HepG2-A16-CD81EGFP
Details: human, HepG2-A16-CD81EGFP cells; read-out: INHIBITION
How it was run: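 Uninfected HepG2-A16-CD81EGFP cells, 3 × 10^3 per well, 1536-well, plated on prespotted compound at 10 μM final, parasite-free screening media added to match infected plates; puromycin 10 μM positive, DMSO 0.5% negative; run in parallel with 48 h PbLuc assay at 37 °C, 5% CO2; viability by CellTiter-Glo luminescence, normalized to controls.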

Structure (SMILES)	cytotoxicity at 10 µM [%]
Cn1cc(-c2nc(CN3CCCCC3Cn3cncn3)cs2)cn1 (centres undefined)	-17.4
COc1cc2c(nn1)CCN(Cc1nc(Cc3ccccc3)no1)C2	-2.09
COc1ccc(OCc2nc(C(=O)N3CCC(NC(C)=O)C3)co2)cc1 (centres undefined)	-1.21
CC(C)c1sc(Cl)nc1C(=O)NCc1ccncc1	0.649
Cc1ccc(OCC2CCCN(C(=O)Cn3ccccc3=O)C2)cc1 (centres undefined)	0.55
O=C(c1ncc[nH]1)N1CCC(Cn2cc(-c3cccc(Cl)c3)nn2)CC1	-12.8
COc1c(C)cnc(CN(C)C2CCOC3(CCOCC3)C2)c1C (centres undefined)	-0.971
CC(C)CN1CC(O)CN(C(=O)c2cccc(C(F)(F)F)c2)CC1=O (centres undefined)	-7.08
Cc1nc2c(c(N3CCC(O)(CN4CCCC4)CC3)n1)CCNCC2	-3.39
CNC(=O)c1n[nH]c2c1C(c1cccc3[nH]ccc13)CC(=O)N2 (centres undefined)	4.06
O=C(CN1CCCC1Cn1cccn1)NCCOc1cccc(F)c1 (centres undefined)	-3.54
CCN1C[C@@H](C(=O)O)[C@H](c2cccc(OC)c2)C1	-19
CCn1c(N)nc2cc(C(=O)NCCc3ccncc3)cnc21	1.22
Cn1cc(C(=O)N2CCCC(c3cc(O)n(C)n3)C2)cn1 (centres undefined)	-21.6
CS(=O)(=O)Nc1cccc(C(=O)Nc2ccc3c(c2)C(=O)NC3)c1	5.91
Cc1nc(CN2CCCC(c3nccs3)C2)cs1 (centres undefined)	2.3
COCCNc1ncnc2c1CCN(C(=O)CC1CCC(=O)N1)CC2 (centres undefined)	1.15
CC(C)(C)S(=O)(=O)c1ccc(N2CCN(c3ccccc3)CC2)nn1	-4.81
COc1ccccc1C1(CNc2ncc(S(N)(=O)=O)s2)CC1	-3.6
CN(C)C(=O)Cc1ccc(NC(=O)NC2CCCCC2)cc1	-11.3
Cc1nnsc1C(=O)N1CCC2(CC1)c1nc[nH]c1CCN2CC(C)C	26.3
Cc1csc(N2CCN(CC(=O)NC3CCOCC3)CC2C)n1 (centres undefined)	-7.13
CN1C[C@@H](n2cnc(-c3ccccc3)c2-c2c[nH]cn2)C[C@H]1C(=O)O	0.791
COC(=O)c1ccn(COc2ccccc2Cl)n1	8.99
CC(=O)NC1CC(C)(C)Cc2c1cnn2-c1cccc(F)c1 (centres undefined)	-144
CN1C[C@@H]2CN(C(=O)C3CC=CC3)C[C@@H]2C1=O	-114
COc1cc(OC)c(-n2nnc(C(=O)O)c2C)cc1Cl	-16.8

Structure (SMILES)	cytotoxicity at 10 µM [%]
O=C(NCc1ccccc1CO)Nc1ccc2c(c1)CCC2	3.09
C=C(Cl)CN(C)C1CCN(CCc2ccccn2)CC1	-2.93
COc1ccc2nnc(CCCC(=O)NCc3ccccc3)n2n1	-4.1
COCC(=O)N1CCCC(c2nc(N(C)C)ncc2-c2ccccc2)C1 (centres undefined)	6.1
CN(Cc1csc(-c2cnn(C)c2)n1)CC1CCN(CCO)CC1	7.77
CC(C)c1ccc(NS(=O)(=O)C=c2[nH]c(=O)n3cccc3c2=O)cc1	-4.55
COc1ccc(CN(C)[C@@H]2CN(C(=O)c3cccn3C)C[C@H]2O)cc1	-21.5
Cc1nc2cc(C3CCN(Cc4cccc(F)c4F)C3)nn2c(O)c1C (centres undefined)	0.333
Cc1noc(C2CCC3(CCN(C(=O)c4ccnnc4)CC3)O2)n1 (centres undefined)	6.69
C=C(C)COc1ccccc1C(=O)NCCCc1nnn[nH]1	-1.82
CCc1nc(CN2CCCN(C(=O)c3cn[nH]c3C)CC2)cs1	-2.97
CCCC(C)C(=O)N1CCC(c2cc(N3CCOCC3)nc(C)n2)CC1 (centres undefined)	-3.35
CC(C)c1n[nH]c(C2CN(CCc3cccs3)CCO2)n1 (centres undefined)	-4.57
COc1ncccc1CNC(=O)c1ccc(C)[nH]c1=O	-2.22
Cc1cccc2c(CCNC(=O)[C@H](N)c3ccccc3)c[nH]c12	-3.55
Cc1ccc(C(=O)N2Cc3ccccc3OC3(CCOCC3)C2)cn1	-25.8
Cc1cc(CNCC2CCCN(C(=O)OC(C)(C)C)C2)no1 (centres undefined)	6.22
CCC1CCCCCN1C(=O)c1cc(C#N)c(SC)[nH]c1=O (centres undefined)	12
Cc1noc(C)c1CN1C[C@@H]2COC[C@H](C(=O)N3CCCCO3)[C@@H]2C1	-1.98
O=C(O)[C@@H]1CN(Cc2ccc3nsnc3c2)C[C@H]1c1ccncc1	5.4
Cc1ncc2c(c1-c1noc(-c3cscn3)n1)CCNC2	-3.37
CCN(CCC#N)Cn1ncc2cn(-c3ccccc3)nc2c1=O	-14.5
CN1CCOC(C(=O)Nc2nc(-c3ccc(Cl)cc3)n[nH]2)C1 (centres undefined)	-4.34
CN1CCN(C(=O)c2cccc(S(=O)(=O)NCC3(C)COC3)c2)CC1	-14.1
O=C(c1n[nH]c2c1CN(C1CCOC1)CC2)N1CCCC1 (centres undefined)	-1.07
Cc1cc(C(=O)N2C[C@@H]3C(CN(C)CCc4ccccn4)[C@@H]3C2)c(C)o1 (some centres undefined)	-50.1
COc1ncc(CN(C)C(C)c2cccnc2)cn1 (centres undefined)	13
